Assay results pooled from the literature.
Each line is one published result; the experiments were not run side by side.

| Structure (SMILES) | target or system | test | test system | conditions | quantity | value |
| --- | --- | --- | --- | --- | --- | --- |
| CC[C@@]1(O)C(=O)OCc2c1cc1n(c2=O)Cc2cc3ccccc3nc2-1 | MDCK |  | Caco-2 | 100 µM, 105 min, pH 7.4 | Papp B→A | 10 ×10⁻⁶ cm/s |
| N#Cc1ccc(NC(=S)NN=Cc2ccc(F)cc2)cc1 | CRFK | cell growth or viability, MTS |  |  | CC50 | > 100 µg/mL |
| COC(=O)C(NC(=O)c1cn(CCCCCF)c2ccccc12)C(C)(C)C (stereo not drawn) |  |  | male Sprague-Dawley rat, plasma | subcutaneous, 200 µg/kg | half-life | 17.1 h |
| Cl.Cl.O=C(CCN1CCCCC1)c1ccc(-c2ccc(C(=O)CCN3CCCCC3)cc2)cc1 |  |  | Sprague-Dawley rat, plasma | oral, 25 mg/kg | half-life | 6.05 h |
| CN(C)[C@H]1C[C@@]23CC[C@@]4(O2)C(=CC[C@]2(C)C(c5ccc6ccncc6c5)=CC[C@H]24)C=C3[C@@H](O)[C@@H]1O | human PBMC | cell growth or viability, flow cytometry |  |  | CC50 | 100 µM |
| N#Cc1ccc(NC(=S)NN=Cc2ccccc2)cc1 | CRFK | cell growth or viability, MTS |  |  | CC50 | > 100 µg/mL |
| O=C(Nc1cccnn1)N1CCN([C@@H]2CCOc3cc(C(F)(F)F)ccc32)CC1 |  |  | male Sprague-Dawley rat, brain | oral, 1 mg/kg, 4 h | concentration | 438 ng/g |
| COC(=O)[C@H]1[C@@H](OC(=O)c2ccccc2)C[C@@H]2CC[C@H]1N2C |  |  | male Sprague-Dawley rat, plasma | intraperitoneal, 10 mg/kg, 1 h | concentration | 310 ng/mL |
| O=C(O)C(F)(F)C(F)(F)C(F)(F)C(F)(F)C(F)(F)C(F)(F)C(F)(F)F | Solute carrier family 22 member 6 (SLC22A6, Homo sapiens, UniProt Q4U2R8) | transporter uptake, substrate | HEK293 | 2.5 min, pH 7.4 | Km | 65.8 µM |
